Results from different studies.
Lines come from different studies, so protocols differ.
Target: MAP kinase-interacting serine/threonine-protein kinase 2 (MKNK2, Homo sapiens, UniProt Q9HBH9)

Cn1cncc1[C@](O)(COc1ccc(C#N)cc1-c1ccc(OC(F)(F)F)cc1)c1ccc(C#N)cc1  remaining binding (cell-free assay; competition with immobilised ligand; 1 µM): 85%
COc1ncccc1-c1cnn2ccc(N3CCN(C(=O)OC(C)C)CC3)nc12  remaining binding (binding; competition with immobilised ligand; 1 µM): 100%
O=c1[nH]c2ccccc2n1C1CCN(Cc2ccc(-c3[nH]c4cc5ncnc5cc4nc3-c3ccccc3)cc2)CC1  remaining signal (cell-free assay; 0.5 µM): 98.7%
COc1cc(Nc2ncc(F)c(Nc3ccc4c(n3)NC(=O)C(C)(C)O4)n2)cc(OC)c1OC  inhibition (binding; competition with immobilised ligand; 10 µM): 100%
N#CC1(c2ccccn2)CCN(Cc2cc(C(=O)O)c(=O)n3ccccc23)CC1  remaining binding (cell-free assay; competition with immobilised ligand; 1 µM): 85%
C#Cc1n[nH]c2c(-c3cn(C(C)c4ccccn4)c(=O)[nH]c3=O)cc(F)cc12 (stereo not shown)  inhibition (enzyme activity; inhibitor; 1 µM): 9.9%
Nc1ncc(-c2nc(N3CCOCC3)nc(N3CCOCC3)n2)c(C(F)F)n1  remaining binding (binding; competition with immobilised ligand; 10 µM): 56%
C#Cc1n[nH]c2c(-c3cn([C@@H](C)c4ccccc4)c(=O)[nH]c3=O)cc(F)cc12  inhibition (enzyme activity; inhibitor; 0.1 µM): -7.9%
CC(C)(C)c1cc(C=C(C#N)C#N)cc(Br)c1O  remaining activity (enzyme activity; inhibitor; 0.5 µM): 100%
Cc1nn(C)cc1-c1nc2c(N3CCN(Cc4ccc(Cl)cc4)CC3)c(Cl)cnc2[nH]1  remaining binding (binding; competition with immobilised ligand; 1 µM): 46%
